According to ChEMBL document CHEMBL1152300, “Ligand specificity of constitutive androstane receptor as probed by induced-fit docking and mutagenesis” (J Med Chem, 2008):

Columns and labels:
Assay type in all cases: cell-based
[1] = target: T1, Nuclear receptor subfamily 1 group I member 3 (Mus musculus, UniProt O35627, L353A); experiment: Decrease in nuclear co-repressor receptor binding to mouse CAR L353A mutant […] at 2 uM by yeast two-hybrid assay; settings: read-out: Activity
Procedure, shortened: (§1)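 Yeast two-hybrid: yeast expressing wild-type or mutant mouse CAR LBD plus SRC-1 or NCoR, selected on SD medium lacking Leu and Trp. Pooled colonies treated with DMSO or test chemical for 3.5 h. β-Galactosidase normalized to cell density. SRC-1 reference: wild-type + DMSO = 100. NCoR reference: 10 µM androstenol = 100. Mean ± SD, two independent determinations, each in triplicate.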

[2] = target: Nuclear receptor subfamily 1 group I member 3 (Mus musculus, UniProt O35627, S251L); experiment: Decrease in nuclear co-repressor receptor binding to mouse CAR S251L mutant […] at 2 uM by yeast two-hybrid assay; parameters: scale not given: the % may be the effect or the level left; procedure, shortened: as §1
[3] = target: Nuclear receptor subfamily 1 group I member 3 (Mus musculus, UniProt O35627, L212A); experiment: Enhancement of steroid receptor co-activator 1 binding to mouse CAR L212A mutant […] at 2 uM by yeast two-hybrid assay; procedure, shortened: as §1
[4] = target: T1, Nuclear receptor subfamily 1 group I member 3; experiment: Decrease in steroid receptor coactivator 1 binding to mouse CAR L353A mutant […] at 1 uM by yeast two-hybrid assay; settings: read-out: Activity
Procedure, shortened: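 Yeast expressing wild-type or mutant mouse CAR LBD plus SRC-1, selected on SD plates lacking leucine and tryptophan. Pooled colonies treated with DMSO or compound for 3.5 h. β-Galactosidase activity normalized to cell density. Reference is wild-type CAR + SRC-1 with DMSO (=100). Mean ± SD of two independent determinations, each in triplicate.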

[5] = target: Nuclear receptor subfamily 1 group I member 3 (Mus musculus, UniProt O35627, L253F); experiment: Effect on steroid receptor coactivator 1 binding to mouse CAR L253F mutant […] at 1 uM by yeast two-hybrid assay; settings: read-out: Activity
Procedure, shortened: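 Yeast two-hybrid assay. Yeast co-expressing wild-type or mutant mouse CAR LBD and the SRC-1 partner were selected on SD plates lacking leucine and tryptophan. Random colonies were pooled and amplified, then treated with DMSO or test chemical for 3.5 h. β-galactosidase activity was normalized to cell density and set relative to wild-type mCAR + SRC-1 with DMSO (=100). Mean ± standard deviation of two determinations, each in triplicate.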

T1 sequence (O35627 whole entry L353A, the tested form may be a part): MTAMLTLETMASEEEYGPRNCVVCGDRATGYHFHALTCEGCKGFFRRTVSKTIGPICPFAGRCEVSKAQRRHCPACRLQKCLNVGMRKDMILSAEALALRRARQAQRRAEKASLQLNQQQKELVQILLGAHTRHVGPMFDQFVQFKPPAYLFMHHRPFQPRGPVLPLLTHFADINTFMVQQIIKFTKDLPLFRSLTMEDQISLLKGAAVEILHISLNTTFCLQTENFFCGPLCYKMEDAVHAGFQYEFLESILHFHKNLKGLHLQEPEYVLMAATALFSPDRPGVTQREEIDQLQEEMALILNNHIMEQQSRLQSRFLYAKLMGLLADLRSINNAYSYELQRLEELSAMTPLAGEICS
Sequence of Nuclear receptor subfamily 1 group I member 3 (Mus musculus, UniProt O35627, L212A) (O35627 whole entry L212A): as the sequence (O35627 whole entry L353A, the tested form may be a part) above, with L212A, A353L counted along it
Sequence of Nuclear receptor subfamily 1 group I member 3 (Mus musculus, UniProt O35627, S251L) (O35627 whole entry S251L): as the sequence (O35627 whole entry L353A, the tested form may be a part) above, with S251L, A353L counted along it
Sequence of Nuclear receptor subfamily 1 group I member 3 (Mus musculus, UniProt O35627, L253F) (O35627 whole entry L253F, the tested form may be a part): as the sequence (O35627 whole entry L353A, the tested form may be a part) above, with L253F, A353L counted along it

inhibition at 2 µM [1] [%] | Activity [2] | Activity [3] | SMILES | inhibition at 1 µM [4] [%] | activity at 1 µM [5] [%]
≥ 50 | >= 50% | >= 50% | Clc1ccccc1C(c1ccccc1)(c1ccccc1)n1ccnc1 [CLOTRIMAZOLE] | – | –
– | – | – | Clc1cnc(Oc2ccc(Oc3ncc(Cl)cc3Cl)cc2)c(Cl)c1 | ≥ 50 | < 50
